Data set [1] can be described thus: Inhibition of IKKalpha/IKKbeta in human HEK293T cells transfected with firefly luciferase gene assessed as inhibition of IL-1 beta-stimulated NF-kappaB signalling preincubated for 1 hr followed by IL-1 beta stimulation measured after 3 hrs by luciferase reporter gene assay. The format is cell-based. The note with it: HEK-293T.
In data set [2] the test system is Hs-578T. The data set is described as follows: Cytotoxicity against human Hs-578T cells assessed as reduction in cell viability measured after 24 hrs by CellTiter-Glo luminescent assay. The format is functional, cell-based. Put shortly:
(§1)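 High-throughput viability screen of test agents across a panel of 22 cancerous and noncancerous human cell lines. Viability was read by CellTiter-Glo luminescence.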
For orientation: In ATP-based viability assays light output follows the ATP content of the culture.

A short description of data set [3]: Cytotoxicity against human Hs888Lu cells assessed as reduction in cell viability measured after 24 hrs by CellTiter-Glo luminescent assay. The format is cell-based. An outline of the steps: as §1
The target in data set [4] is T1, Inhibitor of nuclear factor kappa-B kinase subunit beta (Homo sapiens) (UniProt O14920).
T1 sequence (whole entry): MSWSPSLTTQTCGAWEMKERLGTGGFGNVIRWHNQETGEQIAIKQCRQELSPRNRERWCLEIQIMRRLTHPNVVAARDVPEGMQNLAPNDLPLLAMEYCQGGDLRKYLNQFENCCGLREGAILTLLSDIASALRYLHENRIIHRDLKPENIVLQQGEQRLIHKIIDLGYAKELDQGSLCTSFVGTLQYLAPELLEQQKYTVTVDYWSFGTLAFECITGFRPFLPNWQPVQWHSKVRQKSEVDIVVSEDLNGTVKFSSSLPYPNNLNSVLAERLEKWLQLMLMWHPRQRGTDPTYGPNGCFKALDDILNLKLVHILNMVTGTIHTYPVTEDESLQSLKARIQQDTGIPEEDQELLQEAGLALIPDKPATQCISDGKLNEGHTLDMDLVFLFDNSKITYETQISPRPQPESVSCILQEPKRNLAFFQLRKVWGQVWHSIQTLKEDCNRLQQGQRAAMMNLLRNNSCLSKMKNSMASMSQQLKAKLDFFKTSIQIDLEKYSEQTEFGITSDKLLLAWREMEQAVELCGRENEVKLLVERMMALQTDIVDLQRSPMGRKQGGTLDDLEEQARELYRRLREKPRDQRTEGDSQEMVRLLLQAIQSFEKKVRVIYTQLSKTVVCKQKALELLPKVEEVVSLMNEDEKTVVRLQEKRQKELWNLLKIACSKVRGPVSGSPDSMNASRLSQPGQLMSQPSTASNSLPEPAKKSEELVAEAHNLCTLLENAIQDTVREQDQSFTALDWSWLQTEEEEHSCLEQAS
Description: Inhibition of IKK beta nuclear translocation in human HEK-293T cells assessed as reduction in IKK beta level in nucleus at 15 uM pretreated with compound for 1 hr followed by stimulation with IL-1 beta for 3 hrs by western blot analysis. Format: subcellular. An outline of the steps: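 HEK 293T cells were pretreated with vehicle or test agent, then stimulated with IL-1β (or vehicle). Cells were lysed and nuclei separated, and the cytosolic and nuclear fractions were each probed for IKKα and IKKβ by Western blotting.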
For orientation: In western blotting, separated proteins are transferred to a membrane and probed.

Data set [5] in a line: Cytotoxicity against human Hs895T cells assessed as reduction in cell viability measured after 24 hrs by CellTiter-Glo luminescent assay. The format is functional, cell-based. An outline of the steps:
as §1

Data set [6] is described as follows: Cytotoxicity against human Hs895SK cells assessed as reduction in cell viability measured after 24 hrs by CellTiter-Glo luminescent assay. The note with it: Hs 895.Sk. The format is cell-based. Put shortly: as §1
The nature of data set [7]: Selectivity index, ratio of IC50 for human Hs895SK cells to EC50 for human HS578T cells measured after 24 hrs by CellTiter-Glo luminescent assay. The note with it: Hs895SK cells (IC50) versus HS578T cells (EC50). Format: toxicity. An outline of the steps:
as §1

A short description of data set [8]: Selectivity index, ratio of IC50 for human HS895SK cells to EC50 for human SU-DHL-4 cells measured after 24 hrs by CellTiter-Glo luminescent assay. Put shortly: as §1

Molecules are shown by their SMILES. Activity calls are given as the source filed them. The calls are words filed in the database; no cut-off is given here.

As a reminder, the IC50 is the concentration that gives 50% inhibition. As a reminder, the EC50 is the concentration giving half of the maximal effect. Take `C=C1C[C@]23C[C@@]1(O)CC[C@H]2[C@@]12C=CC(=O)[C@@](C)(C(=O)O1)[C@H]2[C@@H]3C(=O)OC`: the results for the IC50 in data set [1], in data set [3] and in data set [6] were 6 µM, greater than 10 µM and greater than 10 µM, respectively. Moreover, the EC50 in data set [2] is less than 0.04 µM; in data set [5] it was 9.2 µM. Moreover, in data set [4], the inhibition entry was “Active”. Also, the selectivity ratio at 24 h in data set [7] was greater than 500. Besides, the “Ratio IC50/EC50” value in data set [8] is reported as 500.

Values taken from ChEMBL document CHEMBL4725436, “Gibberellin JRA-003: A Selective Inhibitor of Nuclear Translocation of IKKα” (ACS Med Chem Lett, 2020).
